These results are taken from BindingDB's records for doi:10.1016/j.bmcl.2005.10.065 (Cytrx Laboratories, 2005).

This assay concerns the target T1, NADP-dependent malic enzyme (Homo sapiens, UniProt P48163).
T1 sequence (P48163 whole entry): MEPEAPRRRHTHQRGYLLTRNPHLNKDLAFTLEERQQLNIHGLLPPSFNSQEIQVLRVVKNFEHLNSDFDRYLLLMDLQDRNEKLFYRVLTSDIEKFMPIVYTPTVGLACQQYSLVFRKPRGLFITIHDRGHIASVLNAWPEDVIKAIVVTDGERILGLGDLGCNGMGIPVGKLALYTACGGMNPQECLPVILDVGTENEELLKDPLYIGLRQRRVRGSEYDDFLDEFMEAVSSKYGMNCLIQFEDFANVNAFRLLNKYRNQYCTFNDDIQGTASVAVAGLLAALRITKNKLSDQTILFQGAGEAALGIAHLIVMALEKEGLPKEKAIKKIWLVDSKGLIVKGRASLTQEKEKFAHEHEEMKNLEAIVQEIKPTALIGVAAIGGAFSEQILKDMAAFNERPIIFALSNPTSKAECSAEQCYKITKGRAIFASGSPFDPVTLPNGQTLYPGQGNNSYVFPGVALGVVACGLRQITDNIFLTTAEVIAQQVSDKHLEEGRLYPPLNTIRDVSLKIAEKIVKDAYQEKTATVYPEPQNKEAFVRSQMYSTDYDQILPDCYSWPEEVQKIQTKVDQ
Briefly: Inhibitory activity against cytosolic malic enzyme. The essentials:
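Coupled endpoint assay. Enzyme pre-incubated with compound 45 min at room temperature in 85 mM Tris pH 7.5 containing 2 mM malic acid and 5 mM MnCl2. Reaction started with 124 µM NADP, run 30 min at room temperature, stopped with 0.5 M EDTA. NADPH formed read via MTS/PMS reduction to formazan, absorbance at 492 nm.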

The compound `COc1ccc(N2CCN(c3cc(O)n(-c4cccc(Cl)c4Cl)c3O)CC2)cc1` [1-(2,3-dichlorophenyl)-3-(4-(4-methoxyphenyl)piperazin-1-yl)pyrrolidine-2,5-dione] had a 50% inhibitory concentration (IC50) above 20 µM.

The compound `COc1ccc(N2CCN(c3cc(O)n(-c4ccccc4)c3O)CC2)cc1` [3-(4-(4-methoxyphenyl)piperazin-1-yl)-1-phenylpyrrolidine-2,5-dione] returned an IC50 above 20 µM.

A word on the IC50: it is the concentration that gives 50% inhibition. Higher therefore signals weaker potency.
